The values below come from the array DNA melting data of Ke et al. (doi:10.1101/2024.01.08.574731).

A short description of series [1]: melting temperature; fluorescence melt of hairpins on a sequencing array, two-state fit, raised by 9.35 °C to match UV melts. To be noted: sodium 0.088 M. The method, boiled down: (§1)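 Folding enthalpy and melting temperature come from bootstrapped two-state fits to Cy3 fluorescence of library hairpins carrying annealed Cy3 and quencher oligos on a sequenced MiSeq flow cell. Imaging was done in 50 mM Na-HEPES pH 8.0, 25 mM NaCl, stepping by 2.5 °C up to 60 °C, and signals were normalised to pre-quench Cy3 and to control constructs. Results of four replicates were combined by inverse variance, and fitted temperatures were raised by 9.35 °C to match UV melts.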

The nature of series [2]: folding enthalpy; higher = less favourable; fluorescence melt of hairpins on a sequencing array, two-state fit. To be noted: sodium 0.088 M. The method, boiled down:
as §1

In the case of GGAGTACCGAAAGGTTCC (((..(((....)))))), the Tm in series [1] was found to be 36.3 °C. In addition, the folding enthalpy in series [2] was -15 kcal/mol.
The matching figures for GGAGTACGAAAGTAATCC (((.(((....))).))): 51.4 °C and -31 kcal/mol.
Turning to GGAGTAGCGAAAGCTTCC (((..(((....)))))), the Tm in series [1] is 38.2 °C. Also, the folding enthalpy in series [2] is -16.1 kcal/mol.
The matching figures for GGAGTAGGAAACTATTCC (((.(((....))).))): 37.5 °C and -21.4 kcal/mol.
The matching figures for GGAGTAGGAAACTGCTTC (.((.((....)).)).): 41.4 °C and -32.7 kcal/mol.
On to GGAGTCACGAAAGTGTCC (((..(((....)))))), for which the Tm in series [1] is 32.1 °C. Also, the folding enthalpy in series [2] was -13.7 kcal/mol.
The matching figures for GGAGTCGAAAGACAGTCC ((((((....)))..))): 31.5 °C and -14.3 kcal/mol.
As for GGAGTCGAAAGACCATCC ((((((....)))..))), the Tm in series [1] stood at 29.5 °C. In series [2], the folding enthalpy is -11.2 kcal/mol.
Consider GGAGTCGAAAGACCGTCC ((((((....)))..))), for which the Tm in series [1] amounted to 32.2 °C. For the same sequence, the folding enthalpy in series [2] was -12.7 kcal/mol.
For GGAGTCGAAAGACGCTCC ((((((....)))..))), in series [1], the Tm amounted to 42.3 °C. Also, the folding enthalpy in series [2] is -12.6 kcal/mol.
Regarding GGAGTCGAAAGACGTTCC ((((((....)))..))), the Tm in series [1] is 37.6 °C. The folding enthalpy in series [2] is -11.3 kcal/mol.
With GGAGTCGAAAGACTCTCC ((((((....)))..))), in series [1], the Tm was determined as 51.6 °C. The folding enthalpy in series [2] was -10.2 kcal/mol.
Taken in the same sequence, the figures for GGAGTGCGAAAGCAGTCC (((.(((....))).))) were 65.8 °C and -30.1 kcal/mol.
Taken in the same sequence, the figures for GGAGTGGAAACACTCC ((((((....)))))) were 63.2 °C and -33 kcal/mol.
The matching figures for GGAGTGGGAAACCGCTTC (.((.((....)).)).): 38 °C and -25.7 kcal/mol.
For the sequence GGAGTTCGAAAGAAGTCC (((.(((....))).))), the Tm in series [1] is 54.1 °C. In addition, the folding enthalpy in series [2] was -41.3 kcal/mol.
Taken in the same sequence, the figures for GGAGTTGGAAACAACCCC ((.((((....)))).)) were 43.5 °C and -22.8 kcal/mol.
The matching figures for GGAGTTGGAAACGACTCC (((((.(....).))))): 54.9 °C and -23.2 kcal/mol.
Taken in the same sequence, the figures for GGAGTTGGAAACGACTTC (.(((.(....).))).) were 59.7 °C and -35.4 kcal/mol.
For the sequence GGATAACGAAAGTTTTCC (((.(((....))).))), in series [1], the Tm is 43.7 °C. In series [2], the folding enthalpy was -27.6 kcal/mol.
Regarding GGATAAGCGAAAGCTTCC (((..(((....)))))), the Tm in series [1] stood at 35.5 °C. In addition, the folding enthalpy in series [2] is -12.4 kcal/mol.
Taken in the same sequence, the figures for GGATACCGAAAGGTTCC (((.(((....)))))) were 49.3 °C and -25.6 kcal/mol.
The matching figures for GGATACGAAAGTACATCC ((((((....)))..))): 34.5 °C and -17.1 kcal/mol.
The matching figures for GGATACGAAAGTACTCC ((((((....))).))): 37.9 °C and -22.9 kcal/mol.
With GGATACGAAAGTACTTCC ((((((....)))..))), the Tm in series [1] turned out to be 34.8 °C. In addition, the folding enthalpy in series [2] is -17.1 kcal/mol.
The matching figures for GGATACGAAAGTAGTCC ((((((....))).))): 40.4 °C and -20.6 kcal/mol.
Taken in the same sequence, the figures for GGATACGAAAGTATTTCC ((((((....)))..))) were 28.1 °C and -24.9 kcal/mol.
In the case of GGATACGGAAACGTGTTC (.(.(((....))).).), in series [1], the Tm worked out at 32.2 °C. The folding enthalpy in series [2] is -18.8 kcal/mol.
Turning to GGATAGCCGAAAGGCTCC (((..(((....)))))), the Tm in series [1] came to 38.1 °C. For the same sequence, the folding enthalpy in series [2] was -9.11 kcal/mol.
As for GGATAGCGAAAGCTTTCC (((.(((....))).))), in series [1], the Tm is 49.3 °C. The folding enthalpy in series [2] is -29.7 kcal/mol.
The matching figures for GGATAGGGAAACCCATCC ((((.((....)).)))): 39.8 °C and -29.4 kcal/mol.
Taken in the same sequence, the figures for GGATAGGGAAACTTATCC (((((.(....).))))) were 35.7 °C and -30.3 kcal/mol.
Taken in the same sequence, the figures for GGATATCGAAAGATTTCC (((.(((....))).))) were 41.5 °C and -30.9 kcal/mol.
Turning to GGATCACGAAAGTGGTCC (((.(((....))).))), the Tm in series [1] is 60.4 °C. For the same sequence, in series [2], the folding enthalpy was -33.7 kcal/mol.
In the case of GGATCCACGAAAGTGTCC (((..(((....)))))), in series [1], the Tm stood at 28.4 °C. Further, the folding enthalpy in series [2] was -12.4 kcal/mol.
With GGATCCGAAAGGAACTCC ((((((....)))..))), the Tm in series [1] was 34.7 °C. For the same sequence, the folding enthalpy in series [2] is -13.3 kcal/mol.
Turning to GGATCCGAAAGGAAGTCC ((((((....)))..))), in series [1], the Tm turned out to be 29.5 °C. In addition, the folding enthalpy in series [2] was -10.1 kcal/mol.
Taken in the same sequence, the figures for GGATCCGAAAGGAGGTCC ((((((....)))..))) were 32.9 °C and -14.9 kcal/mol.
Consider GGATCCGAAAGGATATCC ((((((....)))..))), for which, in series [1], the Tm was found to be 40.7 °C. For the same sequence, the folding enthalpy in series [2] was -15.2 kcal/mol.
The matching figures for GGATCCGGAAACGGGTCC (((.(((....))).))): 59.4 °C and -43.7 kcal/mol.
Take GGATCCGGAAACGGGTTC (.(.(((....))).).): the Tm in series [1] was determined as 38 °C. Moreover, in series [2], the folding enthalpy is -16.8 kcal/mol.
The matching figures for GGATCCTCGAAAGAGTCC (((..(((....)))))): 23.6 °C and -12.3 kcal/mol.
Consider GGATCGCGAAAGCGCTCC (((.(((....))).))), for which, in series [1], the Tm was 54.2 °C. Besides, the folding enthalpy in series [2] was -25.3 kcal/mol.
As for GGATCGGGAAACCAATCC ((((.((....)).)))), the Tm in series [1] was 38.2 °C. In addition, in series [2], the folding enthalpy was -29.6 kcal/mol.
Consider GGATCTACGAAAGTATCC (((..(((....)))))), for which, in series [1], the Tm turned out to be 32.9 °C. Also, the folding enthalpy in series [2] is -11.3 kcal/mol.
The matching figures for GGATCTTCGAAAGAATCC (((..(((....)))))): 25.8 °C and -10.7 kcal/mol.
With GGATGAGCGAAAGCTTCC (((..(((....)))))), in series [1], the Tm amounted to 39.4 °C. In addition, the folding enthalpy in series [2] was -11.4 kcal/mol.
Turning to GGATGAGGAAACTCGTCC (((.(((....))).))), the Tm in series [1] was determined as 50.8 °C. In addition, the folding enthalpy in series [2] was -38.4 kcal/mol.
Taken in the same sequence, the figures for GGATGCGAAAGCAAATCC ((((((....)))..))) were 47.1 °C and -21 kcal/mol.
Taken in the same sequence, the figures for GGATGCGAAAGCAGATCC ((((((....)))..))) were 45.6 °C and -16.1 kcal/mol.
Consider GGATGCGAAAGCAGTTCC ((((((....)))..))), for which the Tm in series [1] worked out at 36 °C. Besides, the folding enthalpy in series [2] was -14.3 kcal/mol.
For the sequence GGATGCGGAAACACATCC (((((.(....).))))), the Tm in series [1] stood at 47.9 °C. Besides, in series [2], the folding enthalpy was -44.2 kcal/mol.
Taken in the same sequence, the figures for GGATGCGGAAACGCATTC (.(((((....))))).) were 54.5 °C and -19.2 kcal/mol.
The matching figures for GGATGCGGAAACGCGTCC (((.(((....))).))): 61.8 °C and -47.5 kcal/mol.
Consider GGATGCTCGAAAGAGTCC (((..(((....)))))), for which, in series [1], the Tm was determined as 29.1 °C. Moreover, the folding enthalpy in series [2] was -12.1 kcal/mol.
In the case of GGATGGGGAAACCCATCC (((((((....))))))), the Tm in series [1] was found to be 66.4 °C. The folding enthalpy in series [2] is -46.7 kcal/mol.
As to GGATGGGGAAACCTGTCC (((..((....))..))), in series [1], the Tm came to 41 °C. Also, the folding enthalpy in series [2] is -29.3 kcal/mol.
In the case of GGATGGGGAAACTCATCC (((((.(....).))))), the Tm in series [1] stood at 49.2 °C. In addition, the folding enthalpy in series [2] is -41 kcal/mol.
Taken in the same sequence, the figures for GGATGGTCGAAAGACTCC (((..(((....)))))) were 32.9 °C and -14.2 kcal/mol.
For GGATGTCCGAAAGGATCC (((..(((....)))))), the Tm in series [1] worked out at 32.2 °C. In series [2], the folding enthalpy is -14.3 kcal/mol.
The matching figures for GGATGTCGAAAGACGTCC (((.(((....))).))): 61 °C and -38.8 kcal/mol.
The matching figures for GGATGTGGAAACACATCC (((((((....))))))): 64.5 °C and -42.6 kcal/mol.
The matching figures for GGATGTGGAAACACGTCC (((.(((....))).))): 53 °C and -55.2 kcal/mol.
For the sequence GGATGTGGAAACGCATTC (.(((.(....).))).), the Tm in series [1] is 33.9 °C. In series [2], the folding enthalpy is -22.9 kcal/mol.
For the sequence GGATTACGAAAGTATTCC (((.(((....))).))), the Tm in series [1] was found to be 44 °C. Also, the folding enthalpy in series [2] was -32.6 kcal/mol.
In the case of GGATTAGCGAAAGCTTCC (((..(((....)))))), the Tm in series [1] was 32.7 °C. Further, the folding enthalpy in series [2] is -11.1 kcal/mol.
The matching figures for GGATTAGGAAACTAGTCC (((.(((....))).))): 37.2 °C and -25.2 kcal/mol.
Consider GGATTCGAAAGAAATCC ((((((....))).))), for which the Tm in series [1] amounted to 44 °C. In series [2], the folding enthalpy is -24.1 kcal/mol.
The matching figures for GGATTCGAAAGAACTCC ((((((....))).))): 36 °C and -22 kcal/mol.
Taken in the same sequence, the figures for GGATTCGAAAGAACTTCC ((((((....)))..))) were 28.4 °C and -8.73 kcal/mol.
Taken in the same sequence, the figures for GGATTCGAAAGAAGTCC ((((((....))).))) were 36.7 °C and -17.2 kcal/mol.
Turning to GGATTGACGAAAGTCTCC (((..(((....)))))), in series [1], the Tm came to 28.4 °C. Further, in series [2], the folding enthalpy is -13.7 kcal/mol.
Turning to GGATTGCGAAAGCATTCC (((.(((....))).))), the Tm in series [1] worked out at 52.8 °C. Besides, the folding enthalpy in series [2] was -36.2 kcal/mol.
